According to ChEMBL document CHEMBL1275392, “Assessment of chemoselective neoglycosylation methods using chlorambucil as a model” (2010):

Key:
HT-29 = experiment: Growth inhibition of human HT-29 cells after 7 days by celltiter-glo assay; assay type: functional; details: HT-29, 168 h
HCT-15 [1] = experiment: Growth inhibition of human HCT15 cells after 7 days by celltiter-glo assay; assay type: functional; details: HCT-15, 168 h
UACC-62 [2] = experiment: Growth inhibition of human UACC62 cells at 10 uM after 7 days by celltiter-glo assay; assay type: functional; details: UACC-62, 168 h, read-out: GI
UACC-62 [3] = experiment: Growth inhibition of human UACC62 cells after 7 days by celltiter-glo assay; assay type: functional; details: UACC-62, 168 h
CAKI-1 [4] = experiment: Growth inhibition of human Caki1 cells after 7 days by celltiter-glo assay; assay type: functional; details: CAKI-1, 168 h
IGROV-1 = experiment: Growth inhibition of human IGROV1 cells after 7 days by celltiter-glo assay; assay type: functional; details: IGROV-1, 168 h
K562 = experiment: Growth inhibition of human K562 cells at 10 uM after 7 days by celltiter-glo assay; assay type: functional; details: K562, 168 h, read-out: GI
SW-620 = experiment: Growth inhibition of human SW620 cells after 7 days by celltiter-glo assay; assay type: functional; details: SW-620, 168 h
PC-3 [5] = experiment: Growth inhibition of human PC3 cells after 7 days by celltiter-glo assay; assay type: functional; details: PC-3, 168 h
KM12 [6] = experiment: Growth inhibition of human KM12 cells after 7 days by celltiter-glo assay; assay type: functional; details: KM12, 168 h
DU-145 = experiment: Growth inhibition of human DU145 cells after 7 days by celltiter-glo assay; assay type: functional; details: DU-145, 168 h
UO-31 = experiment: Growth inhibition of human UO31 cells after 7 days by celltiter-glo assay; assay type: functional; details: UO-31, 168 h
A549 [7] = experiment: Growth inhibition of human A549 cells expressing p53 after 7 days by celltiter-glo assay; assay type: functional; details: A549, 168 h
[8] = Growth inhibition of human p53 deficient H1299 cells after 7 days by celltiter-glo assay; assay type: functional; details: NCI-H1299, 168 h
Outline: (§1)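 Cells seeded at 500 per well in 384-well plates. Compounds came from 30 mM DMSO stocks, serially diluted and tested in quadruplicate. Incubation was 7 d at 37 °C under 5% CO2. Calcein AM (10 μM) and EthD-1 were added, followed by a fluorescence read. CellTiter-Glo lysis was then done for 10 min at room temperature, with a luminescence read. GI50 came from curve fitting.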

HCT-116 = experiment: Growth inhibition of human HCT116 cells at 10 uM after 7 days by celltiter-glo assay; assay type: functional; details: HCT-116, 168 h, read-out: GI
A549 [9] = experiment: Growth inhibition of human A549 cells after 7 days by celltiter-glo assay; assay type: functional; details: A549, 168 h
MDA-MB-231 = experiment: Growth inhibition of human MDA-MB-231 cells after 7 days by celltiter-glo assay; assay type: functional; details: MDA-MB-231, 168 h
HCT-15 [10] = experiment: Growth inhibition of human HCT15 cells at 10 uM after 7 days by celltiter-glo assay; assay type: functional; details: HCT-15, 168 h, read-out: GI
COLO 205 = experiment: Growth inhibition of human COLO205 cells at 10 uM after 7 days by celltiter-glo assay; assay type: functional; details: COLO 205, 168 h, read-out: GI
TK-10 = experiment: Growth inhibition of human TK10 cells at 10 uM after 7 days by celltiter-glo assay; assay type: functional; details: TK-10, 168 h, read-out: GI
PC-3 [11] = experiment: Growth inhibition of human PC3 cells at 10 uM after 7 days by celltiter-glo assay; assay type: functional; details: PC-3, 168 h, read-out: GI
SNB-19 = experiment: Growth inhibition of human SNB19 cells after 7 days by celltiter-glo assay; assay type: functional; details: SNB-19, 168 h
HOP-62 = experiment: Growth inhibition of human HOP62 cells at 10 uM after 7 days by celltiter-glo assay; assay type: functional; details: HOP-62, 168 h, read-out: GI
CAKI-1 [12] = experiment: Growth inhibition of human Caki1 cells at 10 uM after 7 days by celltiter-glo assay; assay type: functional; details: CAKI-1, 168 h, read-out: GI
[13] = Growth inhibition of human […] cells at 10 uM after 7 days by celltiter-glo assay; assay type: functional; details: 168 h, read-out: GI
OVCAR-8 = experiment: Growth inhibition of human OVCAR8 cells after 7 days by celltiter-glo assay; assay type: functional; details: OVCAR-8, 168 h
786-0 = experiment: Growth inhibition of human 786-0 cells at 10 uM after 7 days by celltiter-glo assay; assay type: functional; details: 786-0, 168 h, read-out: GI
SK-MEL-2 = experiment: Growth inhibition of human SK-MEL-2 cells at 10 uM after 7 days by celltiter-glo assay; assay type: functional; details: SK-MEL-2, 168 h, read-out: GI
SNB-75 = experiment: Growth inhibition of human SNB75 cells at 10 uM after 7 days by celltiter-glo assay; assay type: functional; details: SNB-75, 168 h, read-out: GI
HOP-92 = experiment: Growth inhibition of human HOP92 cells at 10 uM after 7 days by celltiter-glo assay; assay type: functional; details: HOP-92, 168 h, read-out: GI
Malme-3M = experiment: Growth inhibition of human MALME-3M cells at 10 uM after 7 days by celltiter-glo assay; assay type: functional; details: 168 h, read-out: GI
NCI-H226 = experiment: Growth inhibition of human NCI-H226 cells after 7 days by celltiter-glo assay; assay type: functional; details: NCI-H226, 168 h
A498 = experiment: Growth inhibition of human A498 cells after 7 days by celltiter-glo assay; assay type: functional; details: A498, 168 h
[14] = Ratio of compound GI50 to chlorambucil GI50 for human H1299 cells; assay type: functional
SK-MEL-28 = experiment: Growth inhibition of human SK-MEL-28 cells at 10 uM after 7 days by celltiter-glo assay; assay type: functional; details: SK-MEL-28, 168 h, read-out: GI
NCI/ADR-RES = experiment: Growth inhibition of human NCI/ADR-RES cells after 7 days by celltiter-glo assay; assay type: functional; details: 168 h
KM12 [15] = experiment: Growth inhibition of human KM12 cells at 10 uM after 7 days by celltiter-glo assay; assay type: functional; details: KM12, 168 h, read-out: GI
LOX IMVI [16] = experiment: Growth inhibition of human LOXIMVI cells after 7 days by celltiter-glo assay; assay type: functional; details: 168 h
HCT-15 [17] = experiment: Ratio of compound GI50 to chlorambucil GI50 for human HCT15 cells; assay type: functional
OVCAR-3 = experiment: Growth inhibition of human OVCAR-3 cells at 10 uM after 7 days by celltiter-glo assay; assay type: functional; details: OVCAR-3, 168 h, read-out: GI
[18] = Growth inhibition of human p53 deficient Hep3B cells after 7 days by celltiter-glo assay; assay type: functional, Hep 3B2; details: 168 h; outline: as §1
NCI-H23 = experiment: Growth inhibition of human NCI-H23 cells after 7 days by celltiter-glo assay; assay type: functional; details: NCI-H23, 168 h
LOX IMVI [19] = experiment: Growth inhibition of human LOXIMVI cells at 10 uM after 7 days by celltiter-glo assay; assay type: functional; details: 168 h, read-out: GI
MOLT-4 = experiment: Growth inhibition of human MOLT4 cells after 7 days by celltiter-glo assay; assay type: functional; details: MOLT-4, 168 h
[20] = Growth inhibition of human Hs 578T cells at 10 uM after 7 days by celltiter-glo assay; assay type: functional; details: 168 h, read-out: GI

CON(CCCc1ccc(N(CCCl)CCCl)cc1)C1OC[C@@H](O)[C@@H]1O (stereo not given in full)
GI50 (HT-29): 410 nM | GI50 (HCT-15 [1]): 530 nM | inhibition of growth at 10 µM (UACC-62 [2]): 52.1% | GI50 (UACC-62 [3]): 1690 nM | GI50 (CAKI-1 [4]): 11500 nM | GI50 (IGROV-1): 1210 nM | inhibition of growth at 10 µM (K562): 88.5% | GI50 (SW-620): 12400 nM | GI50 (PC-3 [5]): 11700 nM | GI50 (KM12 [6]): 30000 nM | GI50 (DU-145): 1800 nM | GI50 (UO-31): 856 nM | GI50 (A549 [7]): 1100 nM | GI50 [8]: 370 nM | inhibition of growth at 10 µM (HCT-116): 69.4% | GI50 (A549 [9]): 12200 nM | GI50 (MDA-MB-231): 1390 nM | inhibition of growth at 10 µM (HCT-15 [10]): 77.1% | inhibition of growth at 10 µM (COLO 205): 93.3% | inhibition of growth at 10 µM (TK-10): 97.2% | inhibition of growth at 10 µM (PC-3 [11]): 72.5% | GI50 (SNB-19): 33400 nM | inhibition of growth at 10 µM (HOP-62): 73.2% | inhibition of growth at 10 µM (CAKI-1 [12]): 13.6% | inhibition of growth at 10 µM [13]: 15.9% | GI50 (OVCAR-8): 9130 nM | inhibition of growth at 10 µM (786-0): 67.9% | inhibition of growth at 10 µM (SK-MEL-2): 100% | inhibition of growth at 10 µM (SNB-75): 66.7% | inhibition of growth at 10 µM (HOP-92): 58.8% | inhibition of growth at 10 µM (Malme-3M): 69.7% | GI50 (NCI-H226): 925 nM | GI50 (A498): 21800 nM | RatioGI50 [14]: 13 | inhibition of growth at 10 µM (SK-MEL-28): 117% | GI50 (NCI/ADR-RES): 4610 nM | inhibition of growth at 10 µM (KM12 [15]): 97.6% | GI50 (LOX IMVI [16]): 8610 nM | RatioGI50 (HCT-15 [17]): 15 | inhibition of growth at 10 µM (OVCAR-3): 85.3% | GI50 [18]: 670 nM | GI50 (NCI-H23): 7150 nM | inhibition of growth at 10 µM (LOX IMVI [19]): 54.8% | GI50 (MOLT-4): 1220 nM | inhibition of growth at 10 µM [20]: 139%
